Values after ≈ are worked out from the molar mass of the structure shown.
Experiments:
Escherichia coli [1] = assay: In vitro relative hydrolysis rate against Escherichia coli IIIa; assay type: functional
Outline: (§1)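 Spectrophotometric hydrolysis at 265 nm, substrate exposed to partially purified cell-free β-lactamase preparations; rate expressed as percentage of the cephaloridine rate.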

Enterobacter cloacae [2] = assay: In vitro relative hydrolysis rate against Enterobacter Ia; assay type: functional; outline: as §1
Enterobacter cloacae [3] = assay: Antibacterial activity against Enterobacter cloacae 265A; assay type: functional; conditions: Enterobacter cloacae; read-out: MIC
Escherichia coli [4] = assay: Antibacterial activity against Escherichia coli EC14; assay type: functional; conditions: Escherichia coli; read-out: MIC
Enterobacter cloacae [5] = assay: Antibacterial activity against Enterobacter cloacae EB5; assay type: functional; conditions: Enterobacter cloacae; read-out: MIC
Escherichia coli [6] = assay: Antibacterial activity against Escherichia coli TEM; assay type: functional; conditions: Escherichia coli; read-out: MIC
Klebsiella pneumoniae [7] = assay: microbe, parasite or virus in culture; assay type: functional; conditions: Klebsiella pneumoniae; read-out: MIC
Klebsiella pneumoniae [8] = assay: Antibacterial activity against Klebsiella pneumoniae X26; assay type: functional; conditions: Klebsiella pneumoniae; read-out: MIC
Klebsiella pneumoniae [9] = assay: In vitro relative hydrolysis rate against Klebsiella IV; assay type: functional; outline: as §1
Pseudomonas aeruginosa [10] = assay: In vivo efficacy against Pseudomonas aeruginosa infected mice treated at 1 hr and 5 hr post infection; assay type: functional; conditions: Pseudomonas aeruginosa; read-out: ED50
Staphylococcus aureus [11] = assay: In vivo efficacy against Staphylococcus aureus infected mice treated at 1 hr and 5 hr post infection; assay type: functional; conditions: Staphylococcus aureus; read-out: ED50
Escherichia coli [12] = assay: In vivo efficacy against Escherichia coli infected mice treated at 1 hr and 5 hr post infection; assay type: functional; conditions: Escherichia coli; read-out: ED50
Escherichia coli [13] = assay: In vivo efficacy against Escherichia coli infections in mice; assay type: functional; conditions: Escherichia coli; read-out: MIC
Pseudomonas aeruginosa [14] = assay: In vivo efficacy against Pseudomonas aeruginosa infections in mice; assay type: functional; conditions: Pseudomonas aeruginosa; read-out: MIC
Staphylococcus aureus [15] = assay: In vivo efficacy against Staphylococcus aureus infections in mice; assay type: functional; conditions: Staphylococcus aureus; read-out: MIC
Pseudomonas aeruginosa [16] = assay: In vitro relative hydrolysis rate against Pseudomonas Id; assay type: functional; outline: as §1
Pseudomonas aeruginosa [17] = assay: Antibacterial activity against Pseudomonas aeruginosa X528; assay type: functional; conditions: Pseudomonas aeruginosa; read-out: MIC
Pseudomonas aeruginosa [18] = assay: Antibacterial activity against Pseudomonas aeruginosa PS18; assay type: functional; conditions: Pseudomonas aeruginosa; read-out: MIC
Staphylococcus aureus [19] = assay: Antibacterial activity against penicillin G resistance Staphylococcus aureus; assay type: functional; conditions: Staphylococcus aureus; read-out: MIC
Staphylococcus aureus [20] = assay: Antibacterial activity against penicillin G susceptible Staphylococcus aureus; assay type: functional; conditions: Staphylococcus aureus; read-out: MIC
Streptococcus pneumoniae = assay: Antibacterial activity against Streptococcus pneumoniae; assay type: functional; conditions: Streptococcus pneumoniae; read-out: MIC
Serratia marcescens = assay: Antibacterial activity against Serratia marcescens SE3; assay type: functional; conditions: Serratia marcescens; read-out: MIC
Staphylococcus aureus [21] = assay: In vitro relative hydrolysis rate against Staphylococcus aureus; assay type: functional; outline: as §1
Streptococcus pyogenes = assay: Antibacterial activity against Streptococcus pyogenes; assay type: functional; conditions: Streptococcus pyogenes; read-out: MIC
Enterococcus faecium = assay: Antibacterial activity against Enterococcus faecium; assay type: functional; conditions: Enterococcus faecium; read-out: MIC
[22] = Terminal half life in dogs at the dose of 60 mg/kg.; assay type: ADME, organism-based, Canis lupus familiaris; design: dose 60 mg/kg; conditions: dog, in vivo
Outline: (§2)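 Overnight-fasted female mongrel dogs with a Foley bladder catheter; bolus into the cephalic vein. Plasma and urine collected before dosing and over 24 h after. Antibacterial activity measured by microbiological assay.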

Canis familiaris = assay: Percent of dose in dogs urine at the dose of 60 mg/kg.; assay type: functional, Canis lupus familiaris; outline: as §2
Cavia porcellus = species on record: Cavia porcellus; assay: In vitro relative anticholinergic potential in isolated guinea pig trachea; assay type: functional
Outline: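 Guinea pig trachea in Krebs' solution at 37.5 °C, 95% O2/5% CO2, pH 7.4, 2 g resting tension. Cumulative carbachol log dose-response curve (3-fold steps) run before and 30 min after adding antagonist at 1 mM. […] Tukey test on log2 dose ratios.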

[23] = In vitro dose required for anticholinergic activity in isolated guinea pig trachea; assay type: functional

SMILES	Hydrolysis rate (Escherichia coli [1])	Hydrolysis rate (Enterobacter cloacae [2])	MIC (Enterobacter cloacae [3])	MIC (Escherichia coli [4])	MIC (Enterobacter cloacae [5])	MIC (Escherichia coli [6])	MIC (Klebsiella pneumoniae [7])	MIC (Klebsiella pneumoniae [8])	Hydrolysis rate (Klebsiella pneumoniae [9])	ED50 (Pseudomonas aeruginosa [10])	ED50 (Staphylococcus aureus [11])	ED50 (Escherichia coli [12])	MIC (Pseudomonas aeruginosa [17])	MIC (Pseudomonas aeruginosa [18])	MIC (Staphylococcus aureus [19])	MIC (Staphylococcus aureus [20])	MIC (Streptococcus pneumoniae)	MIC (Serratia marcescens)	MIC (Streptococcus pyogenes)	MIC (Enterococcus faecium)	also measured
CO/N=C(\C(=O)N[C@@H]1C(=O)N2C(C(=O)[O-])=C(C[n+]3ccc4ccsc4c3)CS[C@H]12)c1csc(N)n1	0.2	0.7	8 µg/mL (≈ 15.1 µM)	0.015 µg/mL (≈ 0.0283 µM)	0.06 µg/mL (≈ 0.113 µM)	0.03 µg/mL (≈ 0.0565 µM)	4 µg/mL (≈ 7.54 µM)	0.015 µg/mL (≈ 0.0283 µM)	6.9	9.5 mg/kg	0.4 mg/kg	0.02 mg/kg	2 µg/mL (≈ 3.77 µM)	4 µg/mL (≈ 7.54 µM)	4 µg/mL (≈ 7.54 µM)	1 µg/mL (≈ 1.88 µM)	< 0.008 µg/mL	0.03 µg/mL (≈ 0.0565 µM)	< 0.008 µg/mL	> 128 µg/mL	MIC (Escherichia coli [13]): < 0.008 µg/mL; MIC (Pseudomonas aeruginosa [14]): 4 µg/mL (≈ 7.54 µM); MIC (Staphylococcus aureus [15]): 1 µg/mL (≈ 1.88 µM); Hydrolysis rate (Pseudomonas aeruginosa [16]): 0.4; Hydrolysis rate (Staphylococcus aureus [21]): 7.1
CO/N=C(\C(=O)N[C@@H]1C(=O)N2C(C(=O)[O-])=C(C[n+]3cccc4ccsc43)CS[C@H]12)c1csc(N)n1	0.5	0.1	4 µg/mL (≈ 7.54 µM)	0.03 µg/mL (≈ 0.0565 µM)	0.125 µg/mL (≈ 0.236 µM)	0.06 µg/mL (≈ 0.113 µM)	4 µg/mL (≈ 7.54 µM)	0.03 µg/mL (≈ 0.0565 µM)	1.5	13.5 mg/kg	0.8 mg/kg	0.05 mg/kg	4 µg/mL (≈ 7.54 µM)	8 µg/mL (≈ 15.1 µM)	2 µg/mL (≈ 3.77 µM)	1 µg/mL (≈ 1.88 µM)	0.03 µg/mL (≈ 0.0565 µM)	0.06 µg/mL (≈ 0.113 µM)	0.03 µg/mL (≈ 0.0565 µM)	128 µg/mL (≈ 241 µM)	MIC (Escherichia coli [13]): 0.015 µg/mL (≈ 0.0283 µM); MIC (Pseudomonas aeruginosa [14]): 4 µg/mL (≈ 7.54 µM); MIC (Staphylococcus aureus [15]): 1 µg/mL (≈ 1.88 µM); Hydrolysis rate (Pseudomonas aeruginosa [16]): 0; Hydrolysis rate (Staphylococcus aureus [21]): 9.6
CO/N=C(\C(=O)N[C@@H]1C(=O)N2C(C(=O)[O-])=C(C[n+]3cccc4occc43)CS[C@H]12)c1csc(N)n1			4 µg/mL (≈ 7.77 µM)	0.06 µg/mL (≈ 0.117 µM)	0.5 µg/mL (≈ 0.972 µM)	0.06 µg/mL (≈ 0.117 µM)	8 µg/mL (≈ 15.5 µM)	0.06 µg/mL (≈ 0.117 µM)					4 µg/mL (≈ 7.77 µM)	8 µg/mL (≈ 15.5 µM)	4 µg/mL (≈ 7.77 µM)	0.5 µg/mL (≈ 0.972 µM)	0.06 µg/mL (≈ 0.117 µM)	0.25 µg/mL (≈ 0.486 µM)	0.06 µg/mL (≈ 0.117 µM)	32 µg/mL (≈ 62.2 µM)	half-life [22]: 1.67 h; Percent of dose recovered in urine (Canis familiaris): 78%
CO/N=C(\C(=O)N[C@@H]1C(=O)N2C(C(=O)[O-])=C(C[n+]3ccc4sc(C)cc4c3)CS[C@H]12)c1csc(N)n1			4 µg/mL (≈ 7.34 µM)	0.015 µg/mL (≈ 0.0275 µM)	0.06 µg/mL (≈ 0.11 µM)	0.015 µg/mL (≈ 0.0275 µM)	1 µg/mL (≈ 1.84 µM)	< 0.008 µg/mL					2 µg/mL (≈ 3.67 µM)	8 µg/mL (≈ 14.7 µM)	4 µg/mL (≈ 7.34 µM)	0.5 µg/mL (≈ 0.918 µM)	< 0.008 µg/mL	0.06 µg/mL (≈ 0.11 µM)	< 0.008 µg/mL	> 128 µg/mL	half-life [22]: 1.67 h; Percent of dose recovered in urine (Canis familiaris): 64%
CO/N=C(\C(=O)N[C@@H]1C(=O)N2C(C(=O)[O-])=C(C[n+]3cccc4ccccc43)CS[C@H]12)c1csc(N)n1	0.2	0.1	4 µg/mL (≈ 7.63 µM)	0.03 µg/mL (≈ 0.0572 µM)	0.125 µg/mL (≈ 0.238 µM)	0.015 µg/mL (≈ 0.0286 µM)	2 µg/mL (≈ 3.81 µM)	0.015 µg/mL (≈ 0.0286 µM)	0.8	9.5 mg/kg	0.4 mg/kg	0.04 mg/kg	2 µg/mL (≈ 3.81 µM)	4 µg/mL (≈ 7.63 µM)	1 µg/mL (≈ 1.91 µM)	0.5 µg/mL (≈ 0.953 µM)	0.015 µg/mL (≈ 0.0286 µM)	0.125 µg/mL (≈ 0.238 µM)	0.015 µg/mL (≈ 0.0286 µM)	128 µg/mL (≈ 244 µM)	MIC (Escherichia coli [13]): 0.03 µg/mL (≈ 0.0572 µM); MIC (Pseudomonas aeruginosa [14]): 8 µg/mL (≈ 15.3 µM); MIC (Staphylococcus aureus [15]): 0.5 µg/mL (≈ 0.953 µM); Hydrolysis rate (Pseudomonas aeruginosa [16]): 0.1; Hydrolysis rate (Staphylococcus aureus [21]): 8.4
CO/N=C(\C(=O)N[C@@H]1C(=O)N2C(C(=O)[O-])=C(C[n+]3csc(CCO)c3C)CS[C@H]12)c1csc(N)n1			4 µg/mL (≈ 7.43 µM)	0.06 µg/mL (≈ 0.111 µM)	0.125 µg/mL (≈ 0.232 µM)	0.03 µg/mL (≈ 0.0557 µM)	4 µg/mL (≈ 7.43 µM)	0.03 µg/mL (≈ 0.0557 µM)					8 µg/mL (≈ 14.9 µM)	16 µg/mL (≈ 29.7 µM)	4 µg/mL (≈ 7.43 µM)	2 µg/mL (≈ 3.71 µM)	0.03 µg/mL (≈ 0.0557 µM)	0.125 µg/mL (≈ 0.232 µM)	0.03 µg/mL (≈ 0.0557 µM)	16 µg/mL (≈ 29.7 µM)	RAP (Cavia porcellus): 1; Dose ratio [23]: 1.27
